# Measured values collected from several papers.
# Target: Protein kinase C epsilon type (PRKCE, Homo sapiens, UniProt Q02156)
SMILES,effect on,action,method,tested at,quantity,value
O=C(Nc1nccs1)C(c1cc(F)ccc1O)N1Cc2ccccc2C1=O (stereo not shown),enzyme activity,inhibitor,,1 µM,inhibition,14%
C=CC(=O)Nc1cc(Nc2nccc(Nc3cc(Cl)c(F)cc3C(C)(C)O)n2)c(OC)cc1N1CC[C@@H](N(C)C)C1,enzyme activity,inhibitor,,1 µM,inhibition,2%
CNCc1ccccc1-c1csc([C@H](C)Nc2nc(C)nc3cc(OC)c(OC)cc23)c1,cell-free assay,,competition with immobilised ligand,1 µM,remaining binding,78%
O=C(Nc1cnn(-c2csc(C(=O)NC3COC3)c2)c1)Nc1c(F)cccc1Cl,enzyme activity,inhibitor,,5 µM,remaining activity,94.2%
Cc1ccc(-n2nc(C(C)(C)C)cc2NC(=O)Nc2ccc(OCCN3CCOCC3)c3ccccc23)cc1,enzyme activity,inhibitor,,10 µM,inhibition,16%
Cc1ccc(NC(=O)c2ccc(C)c(C(F)(F)F)c2)cc1C#Cc1nn(C2CCC(O)CC2)c2ncnc(N)c12 (stereo not shown),cell-free assay,,,10 µM,remaining signal,117%
O=C(O)c1cc(-c2ccc(C3CCNCC3)cc2)c2ccc(-c3ccc(C(F)(F)F)cc3)cc2c1,cell-free assay,,competition with immobilised ligand,1 µM,remaining binding,100%
Cc1ccc(Nc2nccc(N(C)c3ccc4c(C)n(C)nc4c3)n2)cc1S(N)(=O)=O,enzyme activity,inhibitor,,10 µM,inhibition,12%
CC(C)(C)c1nc2c(s1)c1nc(N)ncc1c1ccc(NS(=O)(=O)c3c(F)cccc3F)c(F)c12,enzyme activity,inhibitor,radiometric,1 µM,remaining activity,133%
Cc1cnc(NC2CCOCC2)nc1-n1cnc(C(=O)NC(CN)c2cc(F)cc(Cl)c2)c1 (stereo not shown),enzyme activity,inhibitor,radiometric,1 µM,remaining activity,91%
Cc1ccc(C(=O)NCc2ccsc2)cc1C#Cc1cn(C(C)C)c2ncnc(N)c12,enzyme activity,inhibitor,,1 µM,activity vs control,104%
Nc1ncnc2occ(-c3ccc(NC(=O)Nc4cc(C(F)(F)F)ccc4F)cc3)c12,cell-free assay,,,20 µM,remaining signal,50%
Cc1nc(Cc2cccc(C(F)(F)F)c2)sc1-c1ccc(C(N)=O)nc1,cell-free assay,,competition with immobilised ligand,1 µM,remaining binding,100%
COc1cc2ncnc(Nc3ccc(Oc4ccccc4)c(C)c3C)c2cc1OC,enzyme activity,inhibitor,,1 µM,inhibition,-5%
CN(C)CC#Cc1ccc(OCCCc2sc(N3CCc4cccc(C(=O)Nc5nc6ccccc6s5)c4C3)nc2C(=O)O)c(F)c1,cell-free assay,,competition with immobilised ligand,1 µM,remaining binding,100%
O=C1Nc2ccc(Cl)cc2C1=Cc1cc(Cl)c(O)c(Cl)c1,cell-free assay,,,0.5 µM,remaining signal,100%
Cn1cncc1C1=CN(c2ncnc3[nH]cnc23)CCS1,enzyme activity,inhibitor,radiometric,2 µM,inhibition,92.7%
Nc1cnc(N2CCc3cc(S(=O)(=O)Nc4c(F)cc(Cl)cc4F)cc(N4CCCC4=O)c32)nc1,cell-free assay,,competition with immobilised ligand,1 µM,remaining binding,100%
CNC(=O)c1cc(Oc2ccc(NC(=O)Nc3ccc(Cl)c(C(F)(F)F)c3)cc2)ccn1,cell-free assay,,,0.5 µM,remaining signal,96.4%
Cc1nc(N2CC[C@@H](O)C2)ncc1-c1cc(C(F)(F)F)cc2[nH]ncc12,cell-free assay,,competition with immobilised ligand,1 µM,remaining binding,88%
CCN(CC)c1ccc(C2=NNC(=O)CC2C)cc1[N+](=O)[O-] (stereo not shown),enzyme activity,inhibitor,,10 µM,remaining activity,95%
O=C(Nc1cccnn1)N1CCC(=Cc2cccc(Oc3ccc(C(F)(F)F)cn3)c2)CC1,cell-free assay,,competition with immobilised ligand,1 µM,remaining binding,82%
COc1ccc(COc2ccc(Cc3cnc(N)nc3N)cc2OC)cc1,cell-free assay,,,0.5 µM,remaining signal,95.7%
CCOC(=O)c1cc2cc(-c3cc(C(=O)NCc4ccc(C(=O)O)cc4)nn3C)ccc2[nH]1,cell-free assay,,competition with immobilised ligand,0.1 µM,remaining binding,90%
CS(=O)(=O)Nc1cccc(-c2csc(NC(=O)CSc3nc4nccnc4c(=O)n3CCc3ccccc3)n2)c1,enzyme activity,inhibitor,,10 µM,inhibition,-9%
